According to ChEMBL document CHEMBL2157903, “2-Arylbenzofuran-based molecules as multipotent Alzheimer's disease modifying agents” (Eur J Med Chem, 2012):

Experiments:
[1] = molecular target: Cholinesterase (Homo sapiens, UniProt P06276); assay: Inhibition of human serum BuChE using butyrylthiocholine iodide as substrate preincubated for 20 mins prior to substrate addition by Ellman's method
Summary of the method: (§1)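 Ellman method with acetylthiocholine iodide (AChE) or butyrylthiocholine iodide (BuChE) as substrate. Enzyme and inhibitor preincubated 20 min at 37 °C before substrate addition. Blanks without enzyme corrected for non-enzymatic hydrolysis. Five inhibitor concentrations giving 20-80% inhibition. IC50 from linear regression of % inhibition vs log final concentration. Mean of two or three independent measurements, each in triplicate.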

[2] = Induction of amyloid beta (25 to 35) fibril formation at 10 uM incubated up to 6 hrs by UV-Vis spectrophotometry
Summary of the method: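 Aβ25-35, sonicated 1 min, was mixed in 10 mM phosphate buffer (pH 7.2) with compound added in MeOH, on ice. Polymerization was followed by UV-visible spectroscopy at 190–380 nm over 0–6 h. Compound-alone spectra were subtracted, and peptide-alone and curcumin controls were run in parallel. IC50 (0.1–50 range) came from a sigmoidal least-squares fit. At least three independent runs.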

[3] = molecular target: T1, Cannabinoid receptor 1 (Homo sapiens, UniProt P21554); assay: Displacement of [3H]CP-55940 from human recombinant CB1 receptor expressed in HEK293 cells at 10 uM after 90 mins; assay type: cell-based
T1 sequence (P21554 whole entry): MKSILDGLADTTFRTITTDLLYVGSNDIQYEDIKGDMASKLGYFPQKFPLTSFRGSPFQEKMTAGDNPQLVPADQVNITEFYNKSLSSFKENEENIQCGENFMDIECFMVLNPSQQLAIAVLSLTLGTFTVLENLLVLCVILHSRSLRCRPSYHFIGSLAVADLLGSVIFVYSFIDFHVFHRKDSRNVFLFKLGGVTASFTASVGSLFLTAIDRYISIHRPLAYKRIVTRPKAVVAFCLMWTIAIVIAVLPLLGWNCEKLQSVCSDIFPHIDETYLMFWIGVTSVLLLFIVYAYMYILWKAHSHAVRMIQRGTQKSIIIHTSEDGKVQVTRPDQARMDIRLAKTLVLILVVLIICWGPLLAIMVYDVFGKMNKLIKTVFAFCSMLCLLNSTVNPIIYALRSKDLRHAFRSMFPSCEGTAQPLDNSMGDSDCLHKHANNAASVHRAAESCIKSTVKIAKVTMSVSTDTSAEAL
Summary of the method: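 Membranes from HEK-293 cells stably expressing human recombinant CB1 or CB2 were incubated with [³H]-CP-55,940 (0.14 nM for CB1; 0.084 nM for CB2) plus test compound for 90 min at 30 °C. Non-specific binding was defined with WIN 55212-2. Percent displacement of bound radioligand at the maximum tested concentration is reported. At least n = 3 experiments.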

[4] = molecular target: T2, Cannabinoid receptor 2 (Homo sapiens, UniProt P34972); assay: Displacement of [3H]CP-55940 from human recombinant CB2 receptor expressed in HEK293 cells after 90 mins; assay type: cell-based
T2 sequence (P34972 whole entry): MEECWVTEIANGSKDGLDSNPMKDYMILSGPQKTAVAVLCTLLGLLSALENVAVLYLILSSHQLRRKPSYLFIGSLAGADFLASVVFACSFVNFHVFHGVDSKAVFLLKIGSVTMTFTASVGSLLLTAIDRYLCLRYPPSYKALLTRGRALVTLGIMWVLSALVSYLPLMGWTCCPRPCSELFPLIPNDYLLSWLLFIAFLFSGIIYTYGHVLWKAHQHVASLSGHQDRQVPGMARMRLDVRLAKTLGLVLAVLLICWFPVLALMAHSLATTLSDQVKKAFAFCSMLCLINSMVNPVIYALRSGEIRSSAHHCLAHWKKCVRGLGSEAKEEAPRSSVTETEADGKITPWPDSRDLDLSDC
Summary of the method: (§2)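 Membranes from HEK-293 cells stably expressing human recombinant CB1 (Bmax 2.5 pmol/mg) or CB2 (Bmax 4.7 pmol/mg). Incubated with [3H]-CP-55,940 (CB1 0.14 nM, Kd 0.18 nM; CB2 0.084 nM, Kd 0.31 nM) and increasing compound concentrations for 90 min at 30 °C. Non-specific binding defined with 10 […] 55212-2. IC50 by non-linear regression, converted to Ki by Cheng-Prusoff. Means of at least n = 3.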

[5] = molecular target: T2, Cannabinoid receptor 2; assay: Displacement of [3H]CP-55940 from human recombinant CB2 receptor expressed in HEK293 cells at 10 uM after 90 mins; assay type: cell-based
[6] = molecular target: Acetylcholinesterase (Homo sapiens, UniProt P22303); assay: Inhibition of human recombinant AChE using acetylthiocholine iodide as substrate preincubated for 20 mins prior to substrate addition by Ellman's method; settings: read-out: IC50; summary of the method: as §1
Sequence of Acetylcholinesterase (P22303 whole entry): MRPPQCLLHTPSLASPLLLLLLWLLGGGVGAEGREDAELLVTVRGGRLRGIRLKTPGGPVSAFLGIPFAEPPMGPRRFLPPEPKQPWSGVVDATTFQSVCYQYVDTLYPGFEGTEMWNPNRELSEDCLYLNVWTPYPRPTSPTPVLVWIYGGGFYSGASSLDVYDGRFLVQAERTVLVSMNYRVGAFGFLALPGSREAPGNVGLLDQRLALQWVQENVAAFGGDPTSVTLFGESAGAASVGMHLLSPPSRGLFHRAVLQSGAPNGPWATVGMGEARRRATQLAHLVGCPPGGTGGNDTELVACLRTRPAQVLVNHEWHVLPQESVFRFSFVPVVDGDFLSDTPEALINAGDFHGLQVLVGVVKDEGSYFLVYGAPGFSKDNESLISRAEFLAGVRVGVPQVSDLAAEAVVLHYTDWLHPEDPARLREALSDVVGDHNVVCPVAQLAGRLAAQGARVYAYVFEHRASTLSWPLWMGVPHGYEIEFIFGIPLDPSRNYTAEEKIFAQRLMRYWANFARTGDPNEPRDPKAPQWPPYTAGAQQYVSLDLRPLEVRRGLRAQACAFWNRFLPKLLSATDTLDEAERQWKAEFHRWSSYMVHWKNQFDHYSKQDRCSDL

[7] = molecular target: T1, Cannabinoid receptor 1; assay: Displacement of [3H]CP-55940 from human recombinant CB1 receptor expressed in HEK293 cells after 90 mins; assay type: cell-based; summary of the method: as §2

Sequence of Cholinesterase (P06276 whole entry): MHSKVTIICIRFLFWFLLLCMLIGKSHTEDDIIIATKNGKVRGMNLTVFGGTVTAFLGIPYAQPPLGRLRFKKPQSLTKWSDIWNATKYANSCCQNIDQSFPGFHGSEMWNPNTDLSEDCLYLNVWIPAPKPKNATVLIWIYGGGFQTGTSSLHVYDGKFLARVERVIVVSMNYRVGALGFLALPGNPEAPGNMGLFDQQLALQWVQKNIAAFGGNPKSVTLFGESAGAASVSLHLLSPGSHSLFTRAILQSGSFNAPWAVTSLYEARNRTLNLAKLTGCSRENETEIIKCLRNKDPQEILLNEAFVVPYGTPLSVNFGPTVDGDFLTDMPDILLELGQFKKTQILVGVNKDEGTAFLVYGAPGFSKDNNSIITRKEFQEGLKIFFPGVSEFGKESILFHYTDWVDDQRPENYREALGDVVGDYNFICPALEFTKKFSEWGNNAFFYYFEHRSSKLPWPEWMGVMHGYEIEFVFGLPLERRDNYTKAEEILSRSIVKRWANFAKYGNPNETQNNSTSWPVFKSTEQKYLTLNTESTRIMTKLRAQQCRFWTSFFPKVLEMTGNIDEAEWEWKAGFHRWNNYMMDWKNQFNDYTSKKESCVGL

## CN(CCCCCCCOc1ccc(-c2oc3ccccc3c2C(=O)c2c3ccccc3cc3ccccc23)cc1)Cc1ccccc1
[1]
  IC50: 81.2 µM
[2]
  Activity: Toxic
[3]
  Activity: 30.3%
[4]
  EC50: > 10 µM
  Ki: > 10 µM
[5]
  Activity: 9.87%
[6]
  IC50: 67.7 µM
[7]
  EC50: > 10 µM
  Ki: > 10 µM
